Reference: ChEMBL document CHEMBL1137240, “Conjugation of adenosine and hexa-(D-arginine) leads to a nanomolar bisubstrate-analog inhibitor of basophilic protein kinases” (J Med Chem, 2006)

Assays:
[1] = molecular target: Mitogen-activated protein kinase 11 (Homo sapiens) (UniProt Q15759); assay: Percent residual activity, relative to control, of SAPK2b/p38ss2 at 1 uM concentration of inhibitor in presence of 20 uM ATP
How it was run: (§1)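 It is expressed as percent of activity in control incubations without inhibitor, as the mean of duplicate determinations. The protocol follows earlier published panel methods.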

[2] = molecular target: MAP/microtubule affinity-regulating kinase 3 (Homo sapiens) (UniProt P27448); assay: Percent residual activity, relative to control, of MARK3 at 1uM concentration of inhibitor in presence of 5uM ATP; how it was run: as §1
[3] = molecular target: RAC-beta serine/threonine-protein kinase (Homo sapiens) (UniProt P31751); assay: Percent residual activity, relative to control, of PKB beta at 1uM concentration of inhibitor in presence of 50uM ATP; how it was run: as §1
[4] = molecular target: Myosin light chain kinase, smooth muscle (Homo sapiens) (UniProt Q15746); assay: Percent residual activity, relative to control, of smMLCK at 1uM concentration of inhibitor in presence of 50uM ATP
How it was run: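 Methods followed an earlier description. Activity is given as percent residual activity relative to control incubations with the inhibitor omitted. Values are means of duplicate determinations.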

[5] = molecular target: Mitogen-activated protein kinase 12 (Homo sapiens) (UniProt P53778); assay: Percent residual activity, relative to control, of SAPK3/p38 gamma at 1 uM concentration of inhibitor in presence of 5 uM ATP; how it was run: as §1
[6] = molecular target: Serine/threonine-protein kinase Nek2 (Homo sapiens) (UniProt P51955); assay: Percent residual activity, relative to control, of NEK2a at 1 uM concentration of inhibitor in presence of 50 uM ATP; how it was run: as §1
[7] = molecular target: Mitogen-activated protein kinase 13 (Homo sapiens) (UniProt O15264); assay: Percent residual activity, relative to control, of SAPK4/p38 delta at 1 uM concentration of inhibitor in presence of 5 uM ATP; how it was run: as §1
[8] = molecular target: Mitogen-activated protein kinase 1 (Homo sapiens) (UniProt P28482); assay: Percent residual activity, relative to control, of MAPK2/ERK2 at 1 uM concentration of inhibitor in presence of 50 uM ATP; how it was run: as §1
[9] = molecular target: Serine/threonine-protein kinase N2 (Homo sapiens) (UniProt Q16513); assay: Percent residual activity, relative to control, of PRK2 at 1 uM concentration of inhibitor in presence of 5 uM ATP; how it was run: as §1
[10] = molecular target: Mitogen-activated protein kinase 14 (Homo sapiens) (UniProt Q16539); assay: Percent residual activity, relative to control, of SAPK2a/p38 at 1 uM concentration of inhibitor in presence of 50 uM ATP; how it was run: as §1
[11] = molecular target: Dual specificity mitogen-activated protein kinase kinase 1 (Homo sapiens) (UniProt Q02750); assay: Percent residual activity, relative to control, of MKK1 at 1 uM concentration of inhibitor in presence of 5 uM ATP; how it was run: as §1
[12] = molecular target: Casein kinase I (Homo sapiens) (UniProt Q9HCP0+P78368+P48730+P49674+P48729); assay: Percent residual activity, relative to control, of CK1 at 1 uM concentration of inhibitor in presence of 20 uM ATP; assay type: protein assay; how it was run: as §1
[13] = molecular target: MAP kinase-interacting serine/threonine-protein kinase 1 (Homo sapiens) (UniProt Q9BUB5); assay: Percent residual activity, relative to control, of MNK1 at 1 uM concentration of inhibitor in presence of 50 uM ATP; how it was run: as §1
[14] = molecular target: RAC-alpha serine/threonine-protein kinase (Homo sapiens) (UniProt P31749); assay: Percent residual activity, relative to control, of PKB alpha (no ph) at 1 uM concentration of inhibitor in presence of 5 uM ATP; how it was run: as §1
[15] = molecular target: Glycogen synthase kinase-3 beta (Homo sapiens) (UniProt P49841); assay: Percent residual activity, relative to control, of GSK3 beta at 1uM concentration of inhibitor in presence of 5uM ATP; how it was run: as §1
[16] = molecular target: Serine/threonine-protein kinase Nek7 (Homo sapiens) (UniProt Q8TDX7); assay: Percent residual activity, relative to control, of NEK7 at 1 uM concentration of inhibitor in presence of 20 uM ATP; how it was run: as §1
[17] = molecular target: MAP kinase-interacting serine/threonine-protein kinase 2 (Homo sapiens) (UniProt Q9HBH9); assay: Percent residual activity, relative to control, of MNK2 at 1 uM concentration of inhibitor in presence of 50 uM ATP; how it was run: as §1
[18] = molecular target: Ribosomal protein S6 kinase (P70S6K) (Homo sapiens) (UniProt Q9UBS0+P23443); assay: Percent residual activity, relative to control, of P70S6K at 1 uM concentration of inhibitor in presence of 20 uM ATP; assay type: protein-complex assay; how it was run: as §1
[19] = molecular target: SRSF protein kinase 1 (Homo sapiens) (UniProt Q96SB4); assay: Percent residual activity, relative to control, of SRPK1 at 1 uM concentration of inhibitor in presence of 50 uM ATP; how it was run: as §1
[20] = molecular target: Lymphokine-activated killer T-cell-originated protein kinase (Homo sapiens) (UniProt Q96KB5); assay: Percent residual activity, relative to control, of PBK at 1uM concentration of inhibitor in presence of 50uM ATP; how it was run: as §1
[21] = molecular target: MAP kinase-activated protein kinase 3 (Homo sapiens) (UniProt Q16644); assay: Percent residual activity, relative to control, of MAPKAP-K3 at 1 uM concentration of inhibitor in presence of 20 uM ATP; how it was run: as §1
[22] = molecular target: Serine/threonine-protein kinase Chk1 (Homo sapiens) (UniProt O14757); assay: Percent residual activity, relative to control, of CHK1 at 1 uM concentration of inhibitor in presence of 20 uM ATP; how it was run: as §1
[23] = molecular target: Inhibitor of nuclear factor kappa-B kinase subunit beta (Homo sapiens) (UniProt O14920); assay: Percent residual activity, relative to control, of IKK beta at 1 uM concentration of inhibitor in presence of 5 uM ATP
How it was run: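 Kinase panel assay run at an ATP concentration close to the kinase's Km. Inhibitor tested at 1 µM. Activity expressed as percent residual relative to control incubations without inhibitor, as the mean of duplicate determinations.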

[24] = molecular target: Eukaryotic elongation factor 2 kinase (Homo sapiens) (UniProt O00418); assay: Percent residual activity, relative to control, of EF2K at 1 uM concentration of inhibitor in presence of 5 uM ATP; how it was run: as §1
[25] = molecular target: Dual specificity tyrosine-phosphorylation-regulated kinase 1A (Homo sapiens) (UniProt Q13627); assay: Percent residual activity, relative to control, of DYRK1a at 1 uM concentration of inhibitor in presence of 50 uM ATP; how it was run: as §1

Mitogen-activated protein kinase 12 (Homo sapiens), sequence (P53778 whole entry): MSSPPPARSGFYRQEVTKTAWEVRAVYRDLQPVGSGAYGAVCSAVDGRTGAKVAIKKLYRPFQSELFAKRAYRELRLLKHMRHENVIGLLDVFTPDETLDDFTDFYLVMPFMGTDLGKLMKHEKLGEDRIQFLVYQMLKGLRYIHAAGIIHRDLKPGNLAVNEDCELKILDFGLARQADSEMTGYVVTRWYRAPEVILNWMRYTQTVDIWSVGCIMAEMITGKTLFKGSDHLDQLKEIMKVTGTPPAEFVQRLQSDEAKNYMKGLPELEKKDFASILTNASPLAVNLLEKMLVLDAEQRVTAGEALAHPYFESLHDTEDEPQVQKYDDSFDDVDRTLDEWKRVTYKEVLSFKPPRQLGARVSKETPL
Serine/threonine-protein kinase Nek7 (Homo sapiens), sequence (Q8TDX7 whole entry, looked up): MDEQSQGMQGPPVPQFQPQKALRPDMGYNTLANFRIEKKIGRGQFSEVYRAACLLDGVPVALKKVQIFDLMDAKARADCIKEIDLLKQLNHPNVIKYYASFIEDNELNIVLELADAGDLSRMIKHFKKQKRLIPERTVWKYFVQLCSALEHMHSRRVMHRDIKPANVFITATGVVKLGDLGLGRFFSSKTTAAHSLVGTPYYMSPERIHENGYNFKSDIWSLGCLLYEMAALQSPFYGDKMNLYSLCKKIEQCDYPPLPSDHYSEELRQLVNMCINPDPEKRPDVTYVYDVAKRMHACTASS
RAC-alpha serine/threonine-protein kinase (Homo sapiens), sequence (P31749 whole entry): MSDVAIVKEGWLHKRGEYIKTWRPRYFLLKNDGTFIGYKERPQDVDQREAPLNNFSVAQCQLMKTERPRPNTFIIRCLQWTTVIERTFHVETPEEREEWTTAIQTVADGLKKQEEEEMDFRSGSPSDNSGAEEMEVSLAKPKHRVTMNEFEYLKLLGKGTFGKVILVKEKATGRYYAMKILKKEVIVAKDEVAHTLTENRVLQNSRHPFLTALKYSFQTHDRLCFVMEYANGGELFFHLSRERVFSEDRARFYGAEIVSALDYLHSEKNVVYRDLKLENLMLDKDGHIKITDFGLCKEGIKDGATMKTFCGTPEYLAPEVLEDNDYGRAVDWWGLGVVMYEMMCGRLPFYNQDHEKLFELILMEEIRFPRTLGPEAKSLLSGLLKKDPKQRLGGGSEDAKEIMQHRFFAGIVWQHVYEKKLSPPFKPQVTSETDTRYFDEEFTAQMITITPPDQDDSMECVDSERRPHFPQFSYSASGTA
RAC-beta serine/threonine-protein kinase (Homo sapiens), sequence (P31751 whole entry): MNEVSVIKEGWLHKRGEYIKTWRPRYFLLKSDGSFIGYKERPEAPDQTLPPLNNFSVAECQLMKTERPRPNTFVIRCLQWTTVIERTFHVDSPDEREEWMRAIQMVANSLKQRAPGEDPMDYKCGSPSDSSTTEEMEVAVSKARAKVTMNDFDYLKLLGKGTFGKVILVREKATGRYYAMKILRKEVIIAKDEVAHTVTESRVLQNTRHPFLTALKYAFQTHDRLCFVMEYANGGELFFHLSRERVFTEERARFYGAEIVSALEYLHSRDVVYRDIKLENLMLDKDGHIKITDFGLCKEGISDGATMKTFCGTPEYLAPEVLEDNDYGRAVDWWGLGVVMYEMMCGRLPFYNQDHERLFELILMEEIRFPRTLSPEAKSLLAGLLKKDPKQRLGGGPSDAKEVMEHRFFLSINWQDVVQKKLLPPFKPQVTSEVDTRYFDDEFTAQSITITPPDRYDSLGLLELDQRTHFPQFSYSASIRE
Glycogen synthase kinase-3 beta (Homo sapiens), sequence (P49841 whole entry, looked up): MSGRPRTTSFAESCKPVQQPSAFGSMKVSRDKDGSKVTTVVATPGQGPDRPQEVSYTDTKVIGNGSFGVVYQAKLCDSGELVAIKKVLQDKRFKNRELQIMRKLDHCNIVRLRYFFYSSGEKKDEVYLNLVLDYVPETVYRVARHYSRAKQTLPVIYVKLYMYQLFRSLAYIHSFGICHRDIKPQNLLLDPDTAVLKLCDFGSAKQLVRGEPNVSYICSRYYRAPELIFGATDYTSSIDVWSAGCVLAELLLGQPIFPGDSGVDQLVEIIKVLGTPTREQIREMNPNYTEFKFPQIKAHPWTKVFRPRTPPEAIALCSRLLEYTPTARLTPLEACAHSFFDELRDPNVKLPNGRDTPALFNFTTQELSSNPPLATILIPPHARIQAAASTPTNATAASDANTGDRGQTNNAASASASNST
SRSF protein kinase 1 (Homo sapiens), sequence (Q96SB4 whole entry): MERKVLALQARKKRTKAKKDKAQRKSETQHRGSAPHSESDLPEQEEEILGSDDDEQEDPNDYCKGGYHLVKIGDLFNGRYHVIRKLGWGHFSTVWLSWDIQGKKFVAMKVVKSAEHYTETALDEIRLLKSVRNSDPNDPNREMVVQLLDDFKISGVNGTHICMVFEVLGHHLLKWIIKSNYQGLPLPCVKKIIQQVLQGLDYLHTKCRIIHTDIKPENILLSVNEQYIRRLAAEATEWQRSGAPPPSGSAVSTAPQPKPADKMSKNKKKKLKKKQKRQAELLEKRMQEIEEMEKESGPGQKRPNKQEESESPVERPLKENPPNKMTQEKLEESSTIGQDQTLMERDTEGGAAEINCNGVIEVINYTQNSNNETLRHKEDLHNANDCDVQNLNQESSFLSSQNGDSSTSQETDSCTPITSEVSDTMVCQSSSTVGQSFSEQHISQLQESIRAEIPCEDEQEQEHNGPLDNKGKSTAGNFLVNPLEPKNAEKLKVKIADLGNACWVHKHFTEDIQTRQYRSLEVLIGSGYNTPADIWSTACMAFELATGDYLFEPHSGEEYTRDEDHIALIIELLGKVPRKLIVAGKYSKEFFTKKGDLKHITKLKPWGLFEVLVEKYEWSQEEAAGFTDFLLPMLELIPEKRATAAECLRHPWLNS
MAP kinase-interacting serine/threonine-protein kinase 1 (Homo sapiens), sequence (Q9BUB5 whole entry, looked up): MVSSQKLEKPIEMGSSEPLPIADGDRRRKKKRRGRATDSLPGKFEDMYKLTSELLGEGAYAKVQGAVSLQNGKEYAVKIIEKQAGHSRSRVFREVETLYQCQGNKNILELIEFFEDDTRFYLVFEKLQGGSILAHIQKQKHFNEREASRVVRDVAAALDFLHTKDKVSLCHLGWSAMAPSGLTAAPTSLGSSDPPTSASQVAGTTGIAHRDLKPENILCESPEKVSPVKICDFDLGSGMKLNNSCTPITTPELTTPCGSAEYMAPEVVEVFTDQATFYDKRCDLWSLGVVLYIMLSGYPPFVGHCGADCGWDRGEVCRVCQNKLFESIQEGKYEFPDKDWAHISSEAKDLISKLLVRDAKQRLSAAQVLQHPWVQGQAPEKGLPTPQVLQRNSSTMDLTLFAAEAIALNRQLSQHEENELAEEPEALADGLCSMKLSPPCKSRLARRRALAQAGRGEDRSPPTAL
Lymphokine-activated killer T-cell-originated protein kinase (Homo sapiens), sequence (Q96KB5 whole entry): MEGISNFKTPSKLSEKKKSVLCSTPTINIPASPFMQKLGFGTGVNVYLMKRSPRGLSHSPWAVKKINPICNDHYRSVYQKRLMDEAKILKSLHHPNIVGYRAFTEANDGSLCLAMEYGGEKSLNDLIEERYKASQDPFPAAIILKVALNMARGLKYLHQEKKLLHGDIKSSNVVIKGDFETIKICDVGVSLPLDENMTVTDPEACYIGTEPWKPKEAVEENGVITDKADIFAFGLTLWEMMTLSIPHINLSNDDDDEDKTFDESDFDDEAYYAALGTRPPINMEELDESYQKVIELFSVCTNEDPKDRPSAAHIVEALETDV
Inhibitor of nuclear factor kappa-B kinase subunit beta (Homo sapiens), sequence (O14920 whole entry): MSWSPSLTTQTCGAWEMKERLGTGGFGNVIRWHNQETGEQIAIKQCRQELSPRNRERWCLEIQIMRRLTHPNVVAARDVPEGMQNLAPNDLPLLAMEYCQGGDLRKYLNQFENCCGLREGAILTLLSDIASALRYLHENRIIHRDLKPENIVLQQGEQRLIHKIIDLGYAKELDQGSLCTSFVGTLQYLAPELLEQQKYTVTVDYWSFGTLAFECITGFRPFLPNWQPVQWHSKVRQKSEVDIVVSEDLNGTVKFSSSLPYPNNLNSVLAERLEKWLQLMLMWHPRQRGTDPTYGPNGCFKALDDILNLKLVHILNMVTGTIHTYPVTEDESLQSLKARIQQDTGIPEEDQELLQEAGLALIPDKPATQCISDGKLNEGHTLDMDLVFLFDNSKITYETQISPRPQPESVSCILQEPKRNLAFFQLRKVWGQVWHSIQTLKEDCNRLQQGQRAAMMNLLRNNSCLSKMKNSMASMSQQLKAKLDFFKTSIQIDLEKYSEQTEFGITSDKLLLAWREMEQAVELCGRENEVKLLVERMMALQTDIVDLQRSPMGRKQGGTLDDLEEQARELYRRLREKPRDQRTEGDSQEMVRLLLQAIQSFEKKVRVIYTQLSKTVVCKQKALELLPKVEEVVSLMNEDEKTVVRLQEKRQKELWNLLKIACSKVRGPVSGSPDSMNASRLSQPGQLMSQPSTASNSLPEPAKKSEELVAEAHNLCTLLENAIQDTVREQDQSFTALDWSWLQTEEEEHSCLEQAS
Serine/threonine-protein kinase Chk1 (Homo sapiens), sequence (O14757 whole entry): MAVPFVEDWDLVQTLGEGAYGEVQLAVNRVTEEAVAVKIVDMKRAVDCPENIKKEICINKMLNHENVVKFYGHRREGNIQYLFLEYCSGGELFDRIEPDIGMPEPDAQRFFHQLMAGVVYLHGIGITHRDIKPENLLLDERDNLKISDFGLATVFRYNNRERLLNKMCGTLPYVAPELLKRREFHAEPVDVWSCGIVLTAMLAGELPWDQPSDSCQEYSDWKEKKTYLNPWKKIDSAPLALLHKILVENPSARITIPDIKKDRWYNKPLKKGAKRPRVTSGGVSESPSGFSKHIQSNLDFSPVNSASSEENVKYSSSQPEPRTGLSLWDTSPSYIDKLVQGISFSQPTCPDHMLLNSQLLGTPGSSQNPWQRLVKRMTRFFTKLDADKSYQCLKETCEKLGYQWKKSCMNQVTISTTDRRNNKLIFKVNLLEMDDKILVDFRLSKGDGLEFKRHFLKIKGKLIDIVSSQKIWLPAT

Q: Which results are given for `N=C(N)NCCC[C@@H](NC(=O)[C@@H](CCCNC(=N)N)NC(=O)[C@@H](CCCNC(=N)N)NC(=O)[C@@H](CCCNC(=N)N)NC(=O)[C@@H](CCCNC(=N)N)NC(=O)[C@@H](CCCNC(=N)N)NC(=O)CCCCCNC(=O)[C@H]1O[C@@H](n2cnc3c(N)ncnc32)[C@H](O)[C@@H]1O)C(N)=O`?
A: Activity [1]: 85%; Activity [2]: 40%; Activity [3]: 3%; Activity [4]: 72%; Activity [5]: 111%; Activity [6]: 82%; Activity [7]: 107%; Activity [8]: 100%; Activity [9]: 2%; Activity [10]: 79%; Activity [11]: 77%; Activity [12]: 106%; Activity [13]: 102%; Activity [14]: 2%; Activity [15]: 56%; Activity [16]: 58%; Activity [17]: 99%; Activity [18]: 7%; Activity [19]: 100%; Activity [20]: 88%; Activity [21]: 67%; Activity [22]: 16%; Activity [23]: 94%; Activity [24]: 92%; Activity [25]: 72%
